# Screens as filed in PubChem BioAssay.
# KCNQ1 pot = potentiators or activators of KCNQ1 channel, primary screen, cell-based, thallium flux, high-throughput; B-score at 10 µM; hit rate 0.35% among 310,000; Potassium voltage-gated channel subfamily KQT member 1 (Homo sapiens), P51787; AID 2648, 2010; CHO-K1 KCNQ1, thallium flux FluxOR fluorescence; active compounds read high;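 active means fluorescence ratio B-score, a plate-corrected score, at least three library SD, with initial intensity B-score within 5 SD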
#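 Material: CHO-K1 cells stably expressing KCNQ1. Medium: assay buffer for compound exposure, DMSO matched across wells. Reagent: K+/Tl+ depolarizing stimulus. Compound dosing: single-concentration screen. Times: 37 °C overnight plating, 90-min dark dye load, 20-min compound pretreatment. Technique: FluxOR Tl+ flux fluorescence.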
# Kir21 block = inhibitors of mouse Kir2.1 inward-rectifier potassium channel. HEK293-Kir2.1, FluxOR thallium flux fluorescence; active compounds read low. Inward rectifier potassium channel 2 (Mus musculus), P35561. hit rate 0.85% among 310,000. B-score at 10 µM;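 active means fluorescence ratio B-score at or below minus 3 SD of library scores, with starting-brightness B-score within 2 SD, cut at about -4.2 in these data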;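 further: channel flux triggered by added potassium and thallium sulfate stimulus; B-score of peak minus minimum fluorescence over baseline after thallium stimulus; more negative B-score means stronger Kir2.1 block with less thallium influx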
# Target sequence (P35561 whole entry, looked up): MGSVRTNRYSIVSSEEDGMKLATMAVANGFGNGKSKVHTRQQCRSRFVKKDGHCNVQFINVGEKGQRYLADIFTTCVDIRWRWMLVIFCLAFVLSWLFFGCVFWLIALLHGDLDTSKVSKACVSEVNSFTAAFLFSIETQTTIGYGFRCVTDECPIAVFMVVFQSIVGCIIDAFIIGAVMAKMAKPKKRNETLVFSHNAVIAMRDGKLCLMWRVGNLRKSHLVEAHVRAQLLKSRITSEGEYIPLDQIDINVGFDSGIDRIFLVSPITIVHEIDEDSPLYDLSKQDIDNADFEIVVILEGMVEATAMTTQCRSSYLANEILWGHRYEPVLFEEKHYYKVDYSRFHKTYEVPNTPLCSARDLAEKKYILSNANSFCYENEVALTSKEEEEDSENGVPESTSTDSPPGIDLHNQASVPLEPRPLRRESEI
# KCNK3 inh = human KCNK3 channel inhibitors, primary screen, CHO cells, FluxOR thallium flux, B-score; B-score at 10 µM; FluxOR fluorescence; active compounds read low; hit rate 0.84% among 340,000; Potassium channel subfamily K member 3 (Homo sapiens), O14649;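 active means B-score under library mean minus 4 SD, starting fluorescence ratio at most library mean plus 5 SD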;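 further: more negative B-score means stronger inhibition of thallium flux through KCNK3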
# KCNQ1 block = inhibitors of human KCNQ1 channel, primary screen, cell-based, thallium flux, high-throughput; Potassium voltage-gated channel subfamily KQT member 1 (Homo sapiens), P51787; hit rate 1.3% among 310,000; B-score at 10 µM; CHO-K1 KCNQ1, FluxOR thallium flux fluorescence; active compounds read high;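 active means compounds whose thallium flux B-score, printed positive for inhibition, exceeds three library SD while starting fluorescence stays within three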;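 further: channel opened by potassium depolarization with thallium stimulus after 20 min compound exposure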
# KCNK9 inh = KCNK9 potassium channel inhibitors, primary screen, HEK293 cells, thallium flux; Potassium channel subfamily K member 9 (Homo sapiens), Q9NPC2; FluxOR thallium flux fluorescence; active compounds read low; B-score at 10 µM; hit rate 1.2% among 310,000;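 active means ratio B-score over 3 SD below the library mean, with starting fluorescence within 5 SD of its mean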;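 further: negative B-score means less thallium flux so channel inhibition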
# hERG rescue = hERG rescue from dofetilide block, primary screen, cell-based, CHO-hERG, FluxOR thallium flux, dofetilide IC70; Voltage-gated inwardly rectifying potassium channel KCNH2 (Homo sapiens), Q12809; dofetilide IC70 present; activation (rescue from dofetilide block), less the hit threshold, % at 10 µM; hit rate 0.51% among 310,000; AID 1511, 2009;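 active means activation above the mean of controls blocked by dofetilide plus 5 SD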;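 further: thallium influx through hERG after potassium depolarization seen as dye fluorescence rise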
# KCNK9 inh conf = KCNK9 potassium channel inhibitors, confirmation, HEK293 cells, thallium flux, duplicate; shares compounds with KCNK9 inh; FluxOR thallium flux fluorescence; inhibition, % at 10 µM; hit rate 43% among 4,900; AID 492992, 2010;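 active means thallium signal inhibited by more than 5 SD of the compound-free buffer control wells, on both duplicate plates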
# Kir21 sel = mouse Kir2.1 channel inhibition, confirmation, selectivity assay for KCNK9 modulator project, cell-based, HEK293, thallium flux. inhibition, % at 10 µM. Kir2.1 cells, FluxOR thallium flux fluorescence. shares compounds with KCNK9 inh. hit rate 4% among 4,900;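 active means thallium signal drop more than 5 SD beyond the mean of the no-compound control wells, seen in both duplicate plates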;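 further: signal is fluorescence rise after thallium addition divided by baseline fluorescence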
# HEK293 Tl ctr = thallium flux in non-induced HEK293 cells, confirmation, counter-screen for KCNK9 inhibitor project, cell-based, second counter screen, non-induced KCNK9-HEK293. inhibition, % at 10 µM. shares compounds with KCNK9 inh. hit rate 40% among 4,900. FluxOR thallium flux;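 active means thallium signal drop beyond 5 SD of the untreated control mean, on both duplicate plates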
# KCNK3 inh conf = retest of human KCNK3 channel inhibitors, confirmation, CHO cells, FluxOR thallium flux, triplicate | shares compounds with KCNK3 inh | FluxOR fluorescence; 0% buffer, 100% carvedilol maximal block | ratio percent of control, % at 10 µM | hit rate 99% among 2,400;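 active means ratio percent of control, averaged over triplicates, above buffer control mean plus 5 SD, cut at about 64% in these data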;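 further: ratio is the fluorescence rise from min to max over baseline after thallium stimulus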
# KCNK3 uninduced = thallium flux inhibition in non-induced cells, primary screen, counter-screen for KCNK3 inhibitor project, cell-based, non-induced KCNK3 line, FluxOR thallium, triplicate. AID 651747, 2012. thallium flux ratio (lower = more inhibition) at 10 µM. shares compounds with KCNK3 inh. non-induced KCNK3 parental cells; active compounds read low. hit rate 40% among 2,400;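 active means thallium flux ratio, averaged over three wells, more than 5 SD below the buffer control mean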;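 further: host cells are CHO cells without KCNK3 induction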
# Hits are given with their value; – = inactive; · = no result given. An excerpt weighted towards active compounds, which were near 3.7% of everything screened.
SMILES,KCNQ1 pot,Kir21 block,KCNK3 inh,KCNQ1 block,KCNK9 inh,hERG rescue,KCNK9 inh conf,Kir21 sel,HEK293 Tl ctr,KCNK3 inh conf,KCNK3 uninduced
CCOC(=O)/C(C(=O)Nc1ccccc1Cl)=C1/NC(C)(C)Cc2ccccc21,–,–,-9.11,–,-10,–,37.5%,–,40.0%,116.0,–
CCC1C(=NO)C(CC)C(c2ccccc2)NC1c1ccccc1 (stereo not drawn),–,–,–,–,–,–,–,–,–,·,·
COC(=O)c1cc(C(=O)NCc2ccc3c(c2)OCO3)cc([N+](=O)[O-])c1,–,–,–,–,–,–,·,·,·,·,·
Cc1ccc(C)c(Nc2cc(C)nc(-c3ccccc3O)n2)c1,–,–,-10.5,–,-9.36,–,49.0%,–,40.0%,125.3,0.125
COc1cc(C2NC(=O)CCC2[N+](=O)[O-])cc(OC)c1OC (stereo not drawn),–,–,–,–,–,–,·,·,·,·,·
COc1ccc(Oc2ncc(CN3CCN(c4ccccc4)CC3)s2)cc1,–,–,–,–,–,–,–,–,–,·,·
C=CCOC(=O)C1=C(C)NC(SCC)=C(C#N)C1c1ccc(Cl)cc1 (stereo not drawn),–,–,-8.8,9,-8.4,–,–,–,40%,116,–
COc1ccc(OC)c(NC(=O)c2cccc(NC(=O)c3ccccc3)c2)c1,–,–,-11,–,-9,–,47%,–,–,102,–
Cc1ccc2nc3sc(C(=O)N4CCCc5ccccc54)c(N)c3cc2c1,–,–,-9.05,–,-11.2,–,53.0%,–,51.5%,135.3,0.0833
O=C(Nc1cccc(OC(F)(F)F)c1)c1ccc(Br)o1,–,–,-9.6,–,-10,–,44%,–,–,116,–
CC(=O)c1ccc(NC(=S)NN2C(C)CCCC2C)cc1 (stereo not drawn),–,–,–,–,–,–,·,·,·,·,·
C(=C\c1ccccc1)/CN1CCN(Cc2ccc3c(c2)OCO3)CC1,–,–,–,–,–,–,·,·,·,·,·
Oc1ccc2ccccc2c1C=NCc1ccccc1,–,–,–,–,–,–,–,–,–,·,·
Cc1ccc(C(=O)O)cc1N1C(=O)c2cccc3c([N+](=O)[O-])ccc(c23)C1=O,–,–,–,–,–,–,·,·,·,·,·
O=c1ccc2ccc(OCCOc3cccc(Cl)c3)cc2o1,–,–,–,–,-9.51,–,32.5%,–,41.5%,99.7,–
Cc1ccc(O)c(-c2cc(C(=O)NCc3ccncc3)[nH]n2)c1,–,–,-9.23,–,-11.2,–,55.0%,–,29.5%,107.0,–
CCN(CC)C(=O)C[n+]1cccc(C(N)=O)c1,–,–,–,–,–,–,·,·,·,·,·
COc1ccccc1C/C(N)=N/OC(=O)COc1ccc2ccccc2c1,–,–,–,–,–,–,–,–,–,·,·
Cc1cn(CC(=O)NCCc2c[nH]c3ccccc23)c(=O)[nH]c1=O,·,·,–,·,·,·,·,·,·,·,·
CCn1cc(Cl)c(C(=O)Nc2cccc(C(F)(F)F)c2)n1,–,–,–,–,-8.5,–,42%,–,34%,108,–
O=C(OCc1ccc2c(c1)OCO2)c1cccc(S(=O)(=O)N2CCCCC2)c1,–,–,-9.3,–,-19,–,72%,–,30%,114,–
COc1ccccc1CNC(=O)c1csc(Cc2ccc(Cl)cc2)n1,–,–,-13,–,–,–,–,–,26%,122,0.14
COc1ccccc1C(=O)NCCSCc1c(F)cccc1Cl,–,–,–,–,–,–,·,·,·,·,·
Cc1ccc(O)c(C(=O)c2cnc3c(c2)COc2ccc(C)cc2-3)c1,–,–,–,–,-13,–,72%,–,40%,113,–
CN(C)CC/C=C1/c2cc(F)ccc2Sc2ccc(Cl)cc21,–,-8.48,–,–,–,–,–,–,–,·,·
SMILES,KCNQ1 pot,Kir21 block,KCNK3 inh,KCNQ1 block,KCNK9 inh,hERG rescue,KCNK9 inh conf,Kir21 sel,HEK293 Tl ctr,KCNK3 inh conf,KCNK3 uninduced
CCC1CCCCN1S(=O)(=O)c1ccc(NC(=O)c2cccs2)cc1 (stereo not drawn),–,–,-11.4,–,-8.25,–,52.5%,–,27.5%,107.3,–
C[C@H](CO)N1C[C@H](C)[C@@H](CN(C)Cc2ccc(C(=O)O)cc2)Oc2ccc(NS(C)(=O)=O)cc2C1=O,·,·,–,·,·,·,·,·,·,·,·
CNc1nnc(CSc2nc(C)cc(C)n2)s1,–,–,–,–,–,–,36%,–,–,·,·
Fc1ccc(N2CCN(C(c3cccs3)c3nnnn3CCc3ccccc3)CC2)cc1 (stereo not drawn),–,–,-12,–,-13,–,68%,–,32%,126,0.15
CCOC(=O)COc1nc(-c2ccc(Cl)cc2)cc(-c2ccco2)c1C#N,–,–,–,–,–,–,·,·,·,·,·
CC(=O)/C(=N/Nc1ccc([N+](=O)[O-])cc1)N1CCCc2ccccc21,–,–,–,–,–,–,·,·,·,·,·
CSC(=NC#N)N1CCN(C(c2ccccc2)c2ccccc2)CC1,–,–,–,–,-9.79,–,39.0%,–,35.0%,122.7,–
